OX1R antag-1 = antagonists of human orexin 1 receptor (OX1R); O43613; OX1R-expressing cells, FRET antagonist read-out; inhibition, % at 6.6 µM; 330,000 tested, 1.8% active; AID 485270; in the data active = inhibition mostly above about 38%, no sharp cut-off; inactive = mostly below about 40%;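 note: 0% = agonist challenge alone and 100% = reference antagonist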
Target sequence (O43613 whole entry, looked up): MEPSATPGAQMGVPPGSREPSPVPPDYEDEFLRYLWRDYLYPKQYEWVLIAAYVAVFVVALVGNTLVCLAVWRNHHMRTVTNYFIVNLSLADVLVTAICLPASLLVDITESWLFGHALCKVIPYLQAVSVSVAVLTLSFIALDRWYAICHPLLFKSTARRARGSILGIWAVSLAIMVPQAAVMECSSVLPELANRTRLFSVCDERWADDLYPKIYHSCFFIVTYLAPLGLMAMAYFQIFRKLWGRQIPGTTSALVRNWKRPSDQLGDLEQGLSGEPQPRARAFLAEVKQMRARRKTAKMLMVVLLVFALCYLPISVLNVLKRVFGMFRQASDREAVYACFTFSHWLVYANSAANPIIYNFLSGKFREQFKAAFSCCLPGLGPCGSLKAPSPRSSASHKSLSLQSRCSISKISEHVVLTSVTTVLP
MPTP block = blocks calcium-induced mitochondrial swelling; 360,000 tested, 1.4% active; inhibition, % at 10 µM; AID 602449; isolated mouse mitochondria, Ca2+ swelling absorbance, 30 min;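 active = inhibition of 50% or more, scaled per plate between neutral and stimulator controls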;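 note: 0% = DMSO wells given calcium and 100% = 1 mM EGTA wells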
GPR7 antag = blocks human GPR7 receptor signaling. GPR7-expressing cells, fluorescence antagonist assay. AID 1861. 290,000 tested, 1.1% active. inhibition, % at 4.4 µM. P48145; in the data active = inhibition above about 16%, passing the limit was not always enough;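 note: cells stimulated with the agonist NPW; 0% = agonist with vehicle and 100% = vehicle without agonist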
CHO parental Ca = counter-screen for OX1R antagonists: effect in parental CHO cells. parental CHO-K1, ATP-induced calcium, Fluo-8 fluorescence. inhibition, % at 5.6 µM. 330,000 tested, 0.63% active. AID 463079;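 active = inhibition above that plate's mean sample inhibition plus 3 SD, cut at about 26% in these data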;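 note: 0% = ATP-challenged DMSO wells and 100% = DMSO wells without ATP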
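Assay system: parental CHO cells; Read-out basis: percent inhibition of ATP-evoked calcium rise, normalized to controls; Benchmarks: ATP and no-ATP DMSO wells; Compound dosing: single nominal dose of 5.6 µM per compound; Signal: Fluo-8 calcium dye fluorescence; Also added: ATP as calcium-mobilizing challenge; Repeats: singlicate.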
OX1R antag-2 = blocks the human orexin 1 receptor. inhibition, % at 5 µM. AID 434989. CHO/OX1R cells, Fluo-8 calcium fluorescence, orexin A. 330,000 tested, 0.43% active. O43613;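 active = inhibition above its plate's threshold, mean inhibition of all tested compounds on the plate plus 3 SD, cut at about 37% in these data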;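 note: 0% = orexin A challenge wells and 100% = SB-334867-A antagonist wells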
Rh123 counter = Rhodamine 123 counter-screen of mitochondrial pore hits; shares compounds with MPTP block; isolated mitochondria, membrane potential, Rhodamine 123 fluorescence; inhibition, % at 10 µM; 5,000 tested, 78% active; AID 624504; in the data active = inhibition above about 22%;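 note: 0% = DMSO vehicle and 100% = positive control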
MPTP swell DR = MPTP inhibition, dose response swelling confirmation. IC50, µM. AID 651561. isolated mitochondria swelling, absorbance. shares compounds with MPTP block. 780 tested, 58% active; in the data active = IC50 below about 20 µM
MPTP cs DR = counter-screen for mitochondrial permeability transition pore inhibitors, dose response; 780 tested, 49% active; AID 651564; IC50, µM; shares compounds with MPTP block; isolated mitochondria counterscreen, fluorescence read-out; in the data active = IC50 below about 80 µM
Numbers without * were called inactive; i = inactive; . = no result given. A selection: hits, their analogues and other compounds. The true share with any hit is near 3.8%.

SMILES	OX1R antag-1	MPTP block	GPR7 antag	CHO parental Ca	OX1R antag-2	Rh123 counter	others
CN(O)C(=O)Nc1ccc([N+](=O)[O-])cc1	27	83*	-5	4	-10	96*
Cc1ccc(CONC(=O)c2cccc([N+](=O)[O-])c2)cc1	7	0	.	-9	-5	.
CC(C)n1ncc2c(C(=O)Nc3ccccc3SCC(N)=O)cc(C3CC3)nc21	.	0	.	.	.	.
CCCCCC[N+](C)(C)CC/C=C1/c2ccccc2Sc2ccc(Cl)cc21	36	1	8	-5	-18	.
CC1(C)SC(=S)N(NC(=O)Nc2ccccc2)C1N(O)C(=O)Nc1ccccc1 (configuration not stated)	40	58*	-9	-10	-10	70*
CC(=O)Nc1ccc(NC(=S)Nc2ccccc2)cc1	0	0	-13	-1	6	.
CC(C)(C)NC(=O)C(c1cccs1)N(Cc1ccc(F)cc1)C(=O)c1csnn1 (configuration not stated)	13	-1	4	-28	-20	.
O=c1[nH]c2ccc(NC(=S)Nc3ccc(F)cc3)cc2[nH]1	10	3	-9	-3	-6	.
Cn1c(=NC(=O)CS(=O)(=O)c2ccccc2)sc2ccccc21	1	0	.	-6	-13	.
Cc1onc(-c2c(Cl)cccc2Cl)c1C(=O)NCc1ccco1	6	72*	-3	-11	-18	4	MPTP swell DR=i;MPTP cs DR=>80
CCOc1cc(CNCCSc2nnnn2C)cc(Br)c1OCc1ccc(F)cc1	23	93*	23	-25	-26	7	MPTP swell DR=i;MPTP cs DR=23*
C=CCN1C(=O)/C(=C/c2ccc(-c3ccc(F)cc3)o2)SC1=S	9	4	-9	6	-8	.
COc1ccc(NC(=S)NNc2ccc([N+](=O)[O-])cc2S(=O)(=O)Nc2ccc(C)cc2C)cc1	13	97*	-2	-12	-11	56*
CN(C)CCCNC(=O)CCc1nc2ccccc2c(=O)[nH]1	13	74*	3	-4	-6	6	MPTP swell DR=>100;MPTP cs DR=>80
CC(=O)c1cccc(NS(=O)(=O)c2ccc(N/C=C\C(=O)c3ccc(C)cc3)cc2)c1	53	106*	7	47*	49*	85*
Fc1ccccc1CN1CCCN(C(=S)Nc2cccc(Cl)c2)C1	27	92*	2	40*	6	76*
CCOc1ccc(NC(=O)c2ccccc2NS(=O)(=O)c2ccc(F)cc2)c([N+](=O)[O-])c1	35	92*	-18	-18	-17	94*
CC1CCCN(c2nc3ccccc3nc2C(C#N)S(=O)(=O)c2cccs2)C1 (configuration not stated)	13	93*	-14	3	-20	67*
Cc1cccc(NS(=O)(=O)c2cc3c(cc2C)n(C)c(=O)c(=O)n3C)c1	5	-2	-20	-2	-9	.
S=C(NCc1ccncc1)Nc1ccc(Br)cc1	10	1	-8	2	-8	.
Cc1ccc2nc(N(CCCN(C)C)C(=O)COc3ccc(Cl)cc3)sc2c1	1	56*	-7	-2	-12	-19	MPTP swell DR=4.2*;MPTP cs DR=78*
O=C(Nc1ccc(Cl)c(Cl)c1)N1CCC(N2CCCCC2)CC1	9	0	4	-5	-17	.
Cc1ccc2nc(C(Cl)(Cl)Cl)nc(N/N=C/c3ccc([N+](=O)[O-])cc3)c2c1	.	94*	.	.	.	9	MPTP swell DR=i;MPTP cs DR=11*
CCc1nc2ccc(C(=O)NCc3cccs3)cn2c1N(CC)CCOC	.	-1	.	.	.	.
CC1CCN(S(=O)(=O)c2cc3c4c(c2)CCN4C(=O)CC3)CC1	30	-1	.	-19	-21	.
SMILES	OX1R antag-1	MPTP block	GPR7 antag	CHO parental Ca	OX1R antag-2	Rh123 counter	others
O=C(Nc1cccc([N+](=O)[O-])c1)Nc1ccc2c(c1)CCC2	62*	86*	19	43*	5	76*
O=C(Nc1cccc2ccccc12)c1ccccc1NS(=O)(=O)c1cccc2cccnc12	65	-3	-1	-17	15	.
S=C(NCCCN1CCOCC1)NN=C1c2ccccc2-c2ccccc21	.	0	.	.	.	.
CSc1nsc(SCC(=O)Nc2ccccc2F)n1	16	0	0	-2	-20	.
O=C(NC(=S)Nc1nc2c(s1)CSc1ccccc1-2)c1ccccc1	11	95*	0	-16	5	91*
O=C(Nc1cccc([N+](=O)[O-])c1)c1cc2ccccc2cc1O	51*	96*	9	36*	24	60*
COc1ccccc1N(C)S(=O)(=O)c1ccc(Cl)c(C(=O)NNC(=O)c2ccccc2O)c1	47	1	-13	-15	-15	.
COc1ccc2sc(N(CCCN(C)C)C(=O)c3ccc(S(=O)(=O)N4CCCc5ccccc54)cc3)nc2c1	27	86*	.	19	0	-19
O=C(Nc1ccccc1)Nc1ccc2ccccc2c1	16	87*	-6	27	-1	83*
O=C(NCc1ccco1)c1sc(=S)n2c1[nH]c(=O)c1ccccc12	50*	89*	7	-6	8	77*
O=C(C[n+]1cc(-c2ccc(Cl)cc2)n2c1CCCCC2)c1ccccc1	10	3	0	-11	-4	.
CC(C)(C)c1cc(CCC(=O)NNC(=S)NC(=O)c2ccccc2)cc(C(C)(C)C)c1O	-3	80*	-3	-4	-2	13
CCCNC(=O)Nc1nc2ccccc2s1	7	3	-7	-2	-17	.
CC(C)COc1ccc(-c2nnc(-c3ccco3)o2)cc1	8	5	2	-12	-24	.
NNC(=S)Nc1ccc(S(=O)(=O)N2CCOCC2)cc1	8	0	-3	-9	-25	.
COc1ccc(CCNC(=O)c2cc(C)oc2C)cc1	45	0	-3	4	-15	.
CC1CCN(S(=O)(=O)c2cccc(C(=O)N3CCN(c4ccc(F)cc4)CC3)c2)CC1	14	-1	4	-10	-19	.
CCCCCCc1cc2cc(-c3nnc(-c4cc(OC)c(OC)c(OC)c4)o3)c(=O)oc2cc1O	10	.	-7	-5	-9	.
O=C(Nc1ccccc1N1CCOCC1)c1cccc2ccccc12	.	-1	.	.	.	.
COc1ccc(C2NN=C(c3c[nH]c4ccccc34)C2O)cc1 (configuration not stated)	1	0	18	4	-4	.
CC(C)CN1C(=O)CSCC1(C)C(=O)NCc1ccccc1 (configuration not stated)	.	4	.	.	.	.

Source: PubChem (several laboratories)
